In test [1] the target is T1, Prostaglandin D2 receptor 2 (Homo sapiens, UniProt Q9Y5Y4).
T1 sequence (Q9Y5Y4 whole entry): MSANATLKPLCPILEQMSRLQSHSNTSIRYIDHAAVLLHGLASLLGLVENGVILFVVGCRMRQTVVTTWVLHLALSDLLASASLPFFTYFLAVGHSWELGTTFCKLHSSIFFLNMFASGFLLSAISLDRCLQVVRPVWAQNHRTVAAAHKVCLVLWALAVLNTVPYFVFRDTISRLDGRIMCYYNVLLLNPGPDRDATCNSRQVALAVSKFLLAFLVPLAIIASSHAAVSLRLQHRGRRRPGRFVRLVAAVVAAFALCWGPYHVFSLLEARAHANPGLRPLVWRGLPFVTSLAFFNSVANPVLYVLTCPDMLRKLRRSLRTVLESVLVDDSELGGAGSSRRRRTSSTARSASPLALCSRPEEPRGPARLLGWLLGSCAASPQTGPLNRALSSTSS
The test is described as follows: Displacement of [3H]PGD2 from human CRTH2 receptor expressed in 293 cells by scintillation counting in presence of 0.5% BSA. The class given is cell-based, HEK293. An outline of the steps:
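Whole-cell binding on 293 cells stably transfected with hCRTH2. [3H]-PGD2 incubated with cells plus increasing compound concentrations in binding buffer containing 0.5% BSA. Cells washed, bound label counted by scintillation, and the concentration giving 50% inhibition of binding taken as IC50. Means of three experiments.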

In test [2] the target is T1, Prostaglandin D2 receptor 2. Put plainly: Displacement of [3H]PGD2 from human CRTH2 receptor expressed in 293 cells by scintillation counting in presence of 50% human plasma. The class given is cell-based, HEK293. An outline of the steps:
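Whole-cell binding on 293 cells stably transfected with hCRTH2, run in binding buffer containing 50% human plasma. [3H]-PGD2 incubated with cells and rising compound concentrations. After washing, cell-bound label measured by scintillation counting, and IC50 taken as the concentration halving binding. Means of three experiments.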

A further test relates to Eosinophil. The test is described as follows: Inhibition of PGD2-induced human eosinophil shape change by flow cytometry. The class given is functional, cell-based. The essentials:
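Enriched human eosinophils at 10^6 cells/mL in PBS with Ca2+/Mg2+, 0.1% BSA, 10 mM Hepes, 10 mM glucose. Antagonist or vehicle (0.05% DMSO) applied 10 min at room temperature, then 10 nM PGD2 for 10 min at 37 °C. Response expressed as % of maximal PGD2 response. Means of two experiments.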
For orientation: In flow cytometry, cells or beads pass a laser one at a time.

Test [3] concerns the target T2, Prostaglandin D2 receptor (Homo sapiens, UniProt Q13258).
T2 sequence (Q13258 whole entry): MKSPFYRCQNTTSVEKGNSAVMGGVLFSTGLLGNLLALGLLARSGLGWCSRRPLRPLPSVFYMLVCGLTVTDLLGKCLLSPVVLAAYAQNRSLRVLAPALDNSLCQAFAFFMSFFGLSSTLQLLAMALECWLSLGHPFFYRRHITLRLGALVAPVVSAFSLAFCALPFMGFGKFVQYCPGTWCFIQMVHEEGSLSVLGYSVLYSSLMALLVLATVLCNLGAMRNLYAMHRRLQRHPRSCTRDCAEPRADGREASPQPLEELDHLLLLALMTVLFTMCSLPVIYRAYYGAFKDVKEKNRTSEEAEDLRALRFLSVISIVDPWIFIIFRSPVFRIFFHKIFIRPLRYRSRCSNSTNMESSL
The test is described as follows: Displacement of [3H]PGD2 from human DP receptor expressed in 293 cells by scintillation counting in presence of 0.5% BSA. It counts as cell-based, HEK293. The essentials: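 hDP binding on stably transfected 293 cells. [3H]-PGD2 incubated with 293(hDP) cells and increasing compound concentrations in buffer with 0.5% BSA. After washing, remaining bound radioligand counted by scintillation, and IC50 read as the concentration giving 50% inhibition. Means of three experiments.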
On the technique in general: Loss of bound radioactivity is the signal in a displacement assay; it reports binding, not function.

For 36 compounds, IC50 results are on record in ChEMBL document CHEMBL1153725, “Tetrahydroquinoline derivatives as CRTH2 antagonists” (Bioorg Med Chem Lett, 2009).

For `C[C@H]1C[C@@H](N(C(=O)CCC(=O)O)c2ccccc2)c2ccccc2N1C(=O)c1ccccc1`, the IC50 – broadly, the concentration that inhibits the measured activity by half – is 3 nM in test [1], 9 nM in test [2], 0.77 nM in the test with Eosinophil and more than 10 µM in test [3]. For `CC(=O)N(c1ccccc1)[C@@H]1C[C@H](C)N(C(=O)c2ccccc2)c2ccccc21`, the IC50 in test [1] is 17 nM; in test [2], 440 nM; in the test with Eosinophil, 141 nM; in test [3] it was more than 10 µM. As for `CC(=O)N(c1ccccc1)[C@H]1C[C@@H](C)N(C(=O)c2ccccc2)c2ccccc21`, the values for the half-maximal inhibitory concentration (IC50) in test [1] and in test [2] were 420 nM and more than 10000 nM, respectively. As for `C[C@@H]1C[C@H](N(C(=O)CCC(=O)O)c2ccccc2)c2ccccc2N1C(=O)c1ccccc1`, the results for the IC50 in test [1] and in test [2] were 400 nM and 39 nM, respectively. In the case of `CC(=O)N(c1ccccc1)C1CC(C)Nc2ccccc21` (racemic), in test [1], the IC50 was more than 50000 nM. For the compound `CC(=O)NC1CC(C)N(C(=O)c2ccccc2)c2ccccc21` (racemic), the IC50 in test [1] came to 3620 nM. Consider `CCN(C(C)=O)C1CC(C)N(C(=O)c2ccccc2)c2ccccc21` (racemic), for which the concentration for half-maximal inhibition (IC50) in test [1] was 250 nM. For `CC(=O)N(Cc1ccccc1)C1CC(C)N(C(=O)c2ccccc2)c2ccccc21` (racemic), the IC50 in test [1] came out at 430 nM. For the compound `CC(=O)N(c1ccccc1)C1CC(C)N(Cc2ccccc2)c2ccccc21` (racemic), in test [1], the IC50 came to 200 nM. On to `CC(=O)N(c1ccccc1)C1CC(C)N(C(=O)Cc2ccccc2)c2ccccc21` (racemic), for which the IC50 in test [1] came to 1750 nM.

Turning to `CC(=O)N(c1ccccc1)C1CC(C)N(C(=O)OCc2ccccc2)c2ccccc21` (racemic), the IC50 in test [1] turned out to be 910 nM. Still for that read-out and setting: for `CC(=O)N(c1ccccc1)C1CC(C)N(C(=O)/C=C/c2ccccc2)c2ccccc21` (racemic) the value was 210 nM. As to `CC1CC(Nc2ccccc2)c2ccccc2N1C(=O)c1ccccc1` (racemic), in test [1], the IC50 was more than 50000 nM. Take `CCN(c1ccccc1)C1CC(C)N(C(=O)c2ccccc2)c2ccccc21` (racemic): the 50% inhibitory concentration (IC50) in test [1] came to 3170 nM.

On to `CC1CC(N(c2ccccc2)S(=O)(=O)c2ccccc2)c2ccccc2N1C(=O)c1ccccc1` (racemic), for which the half-maximal inhibitory concentration (IC50) in test [1] was 5500 nM.

As for `CC1CC(N(C(=O)c2ccccc2)c2ccccc2)c2ccccc2N1C(=O)c1ccccc1` (racemic), in test [1], the concentration for half-maximal inhibition (IC50) came to 105 nM. As to `CC(=O)N(c1ccccc1)C1CC(C)N(C(=O)c2ccc(OC(F)(F)F)cc2)c2ccccc21` (racemic), the results for the half-inhibitory concentration (IC50) in test [1] and in test [2] were 26 nM and more than 10000 nM, respectively. As for `CC(=O)N(c1ccccc1)C1CC(C)N(C(=O)c2ccc(Oc3ccccc3)cc2)c2ccccc21` (racemic), the IC50 in test [1] was determined as 13 nM. Turning to `COc1ccc(C(=O)N2c3ccccc3C(N(C(C)=O)c3ccccc3)CC2C)cc1` (racemic), the IC50 in test [1] came out at 28 nM; in test [2], 130 nM.

As for `CC(=O)N(c1ccccc1)C1CC(C)N(C(=O)c2ccc(Cl)cc2)c2ccccc21` (racemic), the IC50 in test [1] amounted to 93 nM. On the same count and under the same terms, for `CC(=O)N(c1ccccc1)C1CC(C)N(C(=O)c2ccc(C(C)(C)C)cc2)c2ccccc21` (racemic) the value was 34 nM. Consider `CC(=O)N(c1ccccc1)[C@@H]1C[C@H](C)N(C(=O)c2ccccc2)c2ccccc21` (racemic), for which the IC50 came out at 43 nM in test [1] and 1050 nM in test [2]. Turning to `CC(=O)N(c1ccccc1)[C@H]1C[C@H](C)N(C(=O)c2ccccc2)c2ccccc21` (racemic), the IC50 in test [1] is more than 10000 nM. Take `CC1CC(N(C(=O)CC(=O)O)c2ccccc2)c2ccccc2N1C(=O)c1ccccc1` (racemic): in test [1], the IC50 was found to be 540 nM.

On to `CC1CC(N(C(=O)CCCC(=O)O)c2ccccc2)c2ccccc2N1C(=O)c1ccccc1` (racemic), for which, in test [1], the IC50 came out at 22 nM.

Turning to `CC1CC(N(C(=O)/C=C/C(=O)O)c2ccccc2)c2ccccc2N1C(=O)c1ccccc1` (racemic), in test [1], the IC50 turned out to be 2280 nM. Consider `CC1CC(N(C(=O)c2cccc(C(=O)O)c2)c2ccccc2)c2ccccc2N1C(=O)c1ccccc1` (racemic), for which the IC50 in test [1] was found to be 40300 nM.

As for `CC(=O)N(c1ccccc1)C1CC(C)N(C(=O)c2ccccc2C)c2ccccc21` (racemic), the IC50 in test [1] is 1420 nM.

On to `CCCCC(=O)N1c2ccccc2C(N(C(C)=O)c2ccccc2)CC1C` (racemic), for which the IC50 in test [1] was determined as 1460 nM. Same read-out and setting: the figure for `CC(=O)N(c1ccccc1)C1CC(C)N(S(=O)(=O)c2ccccc2)c2ccccc21` (racemic) is 62000 nM. Regarding `CC(=O)N(c1ccccc1)C1CC(C)N(C(=O)c2cccc(C)c2)c2ccccc21` (racemic), in test [1], the IC50 came to 74 nM.

For the compound `CC(=O)N(c1ccccc1)C1CC(C)N(C(=O)c2ccc(C)cc2)c2ccccc21` (racemic), the half-maximal inhibitory concentration (IC50) in test [1] amounted to 41 nM. With `CCCCC(=O)N(c1ccccc1)C1CC(C)N(C(=O)c2ccccc2)c2ccccc21` (racemic), the IC50 in test [1] turned out to be 64 nM. In the case of `CC1CC(N(C(=O)CCC(=O)O)c2ccccc2)c2ccccc2N1C(=O)c1ccccc1` (racemic), the values for the IC50 in test [1] and in test [2] were 5 nM and 28 nM, respectively. For `CC1CC(N(C(=O)CCC(=O)ON)c2ccccc2)c2ccccc2N1C(=O)c1ccccc1` (racemic), in test [1], the concentration for half-maximal inhibition (IC50) was found to be 29 nM. As to `CC(=O)N(c1ccccc1)C1CC(C)N(C(=O)c2ccc(C)c(C)c2)c2ccccc21` (racemic), the concentration for half-maximal inhibition (IC50) in test [1] was 92 nM.
